Assay [1] relates to HeLa. Briefly: Cytotoxicity against human HeLa cells by MTT assay. Format: functional, cell-based. The method, boiled down: (§1)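 MTT assay per a literature method. HeLa (cervical) and SMMC7721 (hepatoma) cells came from the Cell Bank of the Shanghai Institute of Cell Biology. Fluorouracil served as positive control. Three independent replicates were run, and IC50 values were reported.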
On the technique in general: Tetrazolium dyes change colour on reduction, which living cells bring about.

The subject of assay [2] is SMMC-7721. Briefly: Cytotoxicity against human SMMC7721 cells by MTT assay. It counts as functional, cell-based. The method, boiled down: as §1

pIC50: −log10 of the molar value. Bounds are passed on as bounds.

By pIC50 is commonly meant −log10 of the IC50, conventionally taken in molar units. The low end stands for a high IC50, the high end for a low IC50. Consider `C/C=C(\C)C(=O)O[C@@H]1[C@@H]2OC[C@]3(C)[C@H](OC(C)=O)C[C@H](O)[C@@](C)([C@@H]23)[C@H]2CCO[C@H]3C[C@@H](C4=CCOC4=O)C(C)=C3[C@]12C` [CHISONIMBOLININ F], for which the pIC50 in assay [1] and in assay [2] was below 4.00 in each case.

Turning to `C/C=C(\C)C(=O)O[C@@H]1[C@@H]2OC[C@]3(C)[C@H](OC(C)=O)C[C@H](O)[C@@](C)([C@@H]23)[C@H]2C[C@H](OC)O[C@H]3C[C@@H](C4=CCOC4=O)C(C)=C3[C@]12C` [CHISONIMBOLININ B], the pIC50 in assay [1] was below 4.00; in assay [2], 4.30.

`C/C=C(\C)C(=O)O[C@@H]1[C@@H]2OC[C@]3(C)[C@H](OC(C)=O)C[C@H](OC(C)=O)[C@@](C)([C@@H]23)[C@H]2CCO[C@H]3C[C@@H](C4=CCOC4=O)C(C)=C3[C@]12C` [CHISONIMBOLININ G]: the pIC50 in assay [1] and in assay [2] was below 4.00 each time.

As for `C/C=C(\C)C(=O)O[C@@H]1[C@@H]2OC[C@]3(C)[C@H](OC(C)=O)C[C@H](O)[C@@](C)([C@@H]23)[C@H]2C[C@H](OCC)O[C@H]3C[C@@H](C4=CCOC4=O)C(C)=C3[C@]12C` [CHISONIMBOLININ E], the pIC50 in assay [1] and in assay [2] was below 4.00 each time.

Turning to `C/C=C(\C)C(=O)O[C@@H]1[C@@H]2OC[C@]3(C)[C@H](OC(C)=O)C[C@H](O)[C@@](C)([C@@H]23)[C@H]2C[C@H](O)O[C@H]3C[C@@H](C4=CCOC4=O)C(C)=C3[C@]12C` [CHISONIMBOLININ D], the pIC50 in assay [1] is 4.49; in assay [2] it was 4.30.

For `C/C=C(\C)C(=O)O[C@@H]1[C@@H]2OC[C@]3(C)[C@H](OC(C)=O)C[C@H](OC(C)=O)[C@@](C)([C@@H]23)[C@H]2C[C@H](OC)O[C@H]3C[C@@H](C4=CCOC4=O)C(C)=C3[C@]12C` [CHISONIMBOLININ A], the negative logarithm of the IC50 (pIC50) in assay [1] and in assay [2] was below 4.00 each time.

As to `C/C=C(\C)C(=O)O[C@@H]1[C@@H]2OC[C@]3(C)[C@H](OC(=O)/C(C)=C/C)C[C@H](O)[C@@](C)([C@@H]23)[C@H]2C[C@H](OC)O[C@H]3C[C@@H](C4=CCOC4=O)C(C)=C3[C@]12C` [CHISONIMBOLININ C], the pIC50 is 4.89 in assay [1] and 4.30 in assay [2].
